Experimental data: ChEMBL document CHEMBL1131596, “Novel potent nonpeptide aminopeptidase N inhibitors with a cyclic imide skeleton” (J Med Chem, 1998)

Key:
Aminopeptidase N = Aminopeptidase N (Homo sapiens, UniProt P15144); assay: Inhibitory activity against aminopeptidase N assayed by the L-Ala-MCA method.
Dipeptidyl peptidase 4 = Dipeptidyl peptidase 4 (Homo sapiens, UniProt P27487); assay: Inhibitory activity against dipeptidyl peptidase IV (DPP- IV)
How it was run: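 Enzymatic activity was measured in intact cells (DPP-IV as a membrane-associated ecto enzyme) using glycyl-L-proline 4-methylcoumaryl-7-amide (Gly-Pro-AMC) as the substrate.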

Aminopeptidase N, sequence (P15144 whole entry): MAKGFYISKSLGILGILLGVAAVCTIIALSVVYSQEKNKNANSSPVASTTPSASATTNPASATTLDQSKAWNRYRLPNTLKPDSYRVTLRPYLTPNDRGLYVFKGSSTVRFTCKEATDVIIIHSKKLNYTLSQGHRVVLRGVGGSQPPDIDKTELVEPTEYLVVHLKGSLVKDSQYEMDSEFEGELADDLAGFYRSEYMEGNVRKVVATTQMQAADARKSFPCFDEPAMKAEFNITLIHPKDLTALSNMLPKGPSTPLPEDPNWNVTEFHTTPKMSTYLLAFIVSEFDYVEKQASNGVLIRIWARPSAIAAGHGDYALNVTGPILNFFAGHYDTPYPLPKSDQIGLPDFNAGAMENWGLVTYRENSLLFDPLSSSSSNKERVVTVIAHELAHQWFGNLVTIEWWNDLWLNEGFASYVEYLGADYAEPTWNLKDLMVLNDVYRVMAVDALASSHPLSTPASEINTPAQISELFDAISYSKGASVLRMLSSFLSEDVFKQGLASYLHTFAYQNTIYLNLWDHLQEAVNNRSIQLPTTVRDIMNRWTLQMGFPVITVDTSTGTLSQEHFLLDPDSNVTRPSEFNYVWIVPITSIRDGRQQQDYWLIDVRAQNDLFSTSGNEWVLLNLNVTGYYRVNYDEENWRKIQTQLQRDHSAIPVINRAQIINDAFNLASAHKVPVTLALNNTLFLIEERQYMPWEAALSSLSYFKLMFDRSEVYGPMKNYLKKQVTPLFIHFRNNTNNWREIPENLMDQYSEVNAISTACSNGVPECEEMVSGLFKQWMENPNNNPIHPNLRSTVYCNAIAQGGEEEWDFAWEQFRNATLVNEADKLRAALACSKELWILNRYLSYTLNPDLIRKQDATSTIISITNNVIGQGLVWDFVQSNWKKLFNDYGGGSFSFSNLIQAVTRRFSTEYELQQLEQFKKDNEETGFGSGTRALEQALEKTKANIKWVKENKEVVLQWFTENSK
Dipeptidyl peptidase 4, sequence (P27487 whole entry): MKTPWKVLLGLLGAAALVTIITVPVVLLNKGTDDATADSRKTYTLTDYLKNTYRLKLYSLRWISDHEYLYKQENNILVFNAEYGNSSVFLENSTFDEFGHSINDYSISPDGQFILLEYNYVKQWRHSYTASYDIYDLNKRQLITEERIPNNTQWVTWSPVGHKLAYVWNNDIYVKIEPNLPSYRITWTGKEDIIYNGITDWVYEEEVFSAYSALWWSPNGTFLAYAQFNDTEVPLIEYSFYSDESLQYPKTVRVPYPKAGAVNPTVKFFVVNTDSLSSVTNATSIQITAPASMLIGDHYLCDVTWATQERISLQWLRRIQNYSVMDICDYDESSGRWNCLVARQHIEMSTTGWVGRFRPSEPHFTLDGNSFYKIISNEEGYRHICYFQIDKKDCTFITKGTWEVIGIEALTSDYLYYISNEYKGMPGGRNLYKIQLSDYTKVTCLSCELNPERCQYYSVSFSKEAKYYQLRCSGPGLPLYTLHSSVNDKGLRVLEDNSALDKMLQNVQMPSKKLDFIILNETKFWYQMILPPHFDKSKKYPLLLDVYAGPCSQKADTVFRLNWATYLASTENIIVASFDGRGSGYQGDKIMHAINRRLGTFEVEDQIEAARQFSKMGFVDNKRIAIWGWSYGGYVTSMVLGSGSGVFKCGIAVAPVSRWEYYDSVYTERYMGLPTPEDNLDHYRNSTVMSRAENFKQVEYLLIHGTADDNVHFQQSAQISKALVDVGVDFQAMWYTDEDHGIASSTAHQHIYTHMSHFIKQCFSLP

| SMILES | IC50 (Aminopeptidase N) [µM] | IC50 (Dipeptidyl peptidase 4) [µM] |
| --- | --- | --- |
| CCc1cccc(CC)c1N1C(=O)c2ccc([N+](=O)[O-])cc2C1=O | > 308 | > 308 |
| CCc1cccc(CC)c1N1C(=O)c2ccc(O)cc2C1=O | – | 43.3 |
| CC(C)c1ccc(N2C(=O)Cc3ccccc3C2=O)cc1 | > 358 | > 358 |
| CCc1cccc(CC)c1N1C(=O)Cc2ccccc2C1=O | – | > 341 |
| Cc1cc(C)cc(N2C(=O)Cc3ccccc3C2=O)c1 | 23.4 | > 377 |
| CC(C)c1cccc(C(C)C)c1N1C(=O)c2cc3ccccc3cc2C1=O | > 280 | – |
| CC(C)c1cccc(C(C)C)c1N1C(=O)c2ccc(N)cc2C1=O | – | 251 |
| CC(C)c1cccc(C(C)C)c1N1C(=O)c2cccc([N+](=O)[O-])c2C1=O | > 284 | – |
| O=C1Cc2ccccc2C(=O)N1c1ccccc1 | 395 | > 421 |
| CC(C)c1cccc(C(C)C)c1N1C(=O)c2cccc(O)c2C1=O | – | 43.6 |
| CC(C)C[C@H](NC(=O)C(O)[C@H](N)Cc1ccccc1)C(=O)O (single isomer, unassigned) [UBENIMEX] | – | > 324 |
| CC(C)c1cccc(C(C)C)c1N1C(=O)c2cccc(N)c2C1=O | 20.8 | – |
| CSc1ccccc1N1C(=O)Cc2ccccc2C1=O | 3.18 | > 353 |
| O=C1Cc2ccccc2C(=O)N1c1c(Cl)cccc1Cl | 144 | > 327 |
| CC(C)c1cccc(C(C)C)c1N1C(=O)c2ccc([N+](=O)[O-])cc2C1=O | > 284 | – |
| CCc1ccccc1N1C(=O)Cc2ccccc2C1=O | 67.1 | > 377 |
| O=C([C@@H]1CCCN1)N1CCC[C@H]1B(O)O | > 472 | 86.3 |
| CC(C)c1ccccc1N1C(=O)Cc2ccccc2C1=O | 194 | > 358 |
| CC(C)c1cccc(C(C)C)c1N1C(=O)Cc2ccccc2C1=O | 10.9 | > 311 |
| CC(C)c1cccc(C(C)C)c1N1C(=O)c2ccc(O)cc2C1=O | – | 65.9 |
| CCCCC[C@H](CC(=O)NO)C(=O)N[C@H](C(=O)N1CCC[C@H]1CO)C(C)C [ACTINONIN] | 0.83 | > 259 |
| COc1ccccc1N1C(=O)Cc2ccccc2C1=O | 110 | > 374 |

Other lines, results leading:

| IC50 (Aminopeptidase N) [µM] | IC50 (Dipeptidyl peptidase 4) [µM] | SMILES |
| --- | --- | --- |
| > 398 | – | Cc1cccc(C)c1N1C(=O)c2ccccc2C1=O |
| – | 87.9 | Cc1cccc(C)c1N1C(=O)c2ccc(N)cc2C1=O |
| 157 | > 377 | Cc1cccc(C)c1N1C(=O)Cc2ccccc2C1=O |
| > 325 | – | CC(C)c1cccc(C(C)C)c1N1C(=O)c2ccccc2C1=O |
| 60.3 | > 377 | Cc1ccc(C)c(N2C(=O)Cc3ccccc3C2=O)c1 |
| 187 | > 377 | Cc1ccc(N2C(=O)Cc3ccccc3C2=O)c(C)c1 |
| > 376 | > 376 | Cc1cccc(C)c1N1C(=O)c2cccc(N)c2C1=O |
| 303 | > 358 | CCc1cccc(CC)c1N1C(=O)c2ccccc2C1=O |
| 113 | > 377 | Cc1cccc(N2C(=O)Cc3ccccc3C2=O)c1C |
| – | 74.1 | Cc1cccc(C)c1N1C(=O)c2ccc(O)cc2C1=O |
| 265 | – | Cc1cccc(C)c1N1C(=O)c2cccc(O)c2C1=O |
